The test system of series [1] is PC-12. Description: Cytoprotection activity against H2O2-induced cytotoxicity in rat PC12 cells assessed as cell viability at 10 and 20 uM pre-incubated for 24 hrs before H2O2 exposure for 12 hrs in presence of non-trageting shRNA by MTT assay. Type of series: functional, cell-based.
The target in series [2] is T1, Nuclear factor erythroid 2-related factor 2 (Rattus norvegicus) (UniProt O54968).
T1 sequence (whole entry): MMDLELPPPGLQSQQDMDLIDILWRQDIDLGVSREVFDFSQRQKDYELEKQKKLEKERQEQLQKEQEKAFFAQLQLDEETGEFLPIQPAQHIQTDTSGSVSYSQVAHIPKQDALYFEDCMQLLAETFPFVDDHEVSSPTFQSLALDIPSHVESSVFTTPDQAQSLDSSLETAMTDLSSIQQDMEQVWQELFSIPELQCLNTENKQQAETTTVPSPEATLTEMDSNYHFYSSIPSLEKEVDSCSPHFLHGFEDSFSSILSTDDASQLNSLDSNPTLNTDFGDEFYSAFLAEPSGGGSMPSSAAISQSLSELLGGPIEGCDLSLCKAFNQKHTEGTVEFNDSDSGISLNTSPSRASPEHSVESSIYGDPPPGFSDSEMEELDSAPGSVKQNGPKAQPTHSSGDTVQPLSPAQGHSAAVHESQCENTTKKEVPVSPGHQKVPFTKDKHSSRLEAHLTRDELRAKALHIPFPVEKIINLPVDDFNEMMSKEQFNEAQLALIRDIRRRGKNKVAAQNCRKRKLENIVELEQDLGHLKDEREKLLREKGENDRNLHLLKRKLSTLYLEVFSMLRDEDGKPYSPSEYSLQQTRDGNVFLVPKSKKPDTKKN
Kind of series: Induction of Nrf2-mediated antioxidant genes expression in rat PC12 cells assessed as increase in NQO1 protein expression at 10 and 20 uM incubated for 20 hrs by Western blotting method. Type of series: cell-based. To be noted: PC-12. In general terms: A western blot detects proteins with antibodies after separation by electrophoresis.

Series [3] in a line: Antioxidant activity assessed as ABTS radical scavenging activity at 20 uM incubated for 30 mins by spectrophotometry. Format: physicochemical. To be noted: 0.5 h.
Series [4] has as its system PC-12. Kind of series: Cytoprotection activity against H2O2-induced apoptosis in rat PC12 cells assessed as reduction in apoptotic nuclei levels at 10 and 20 uM pre-incubated for 24 hrs before H2O2 exposure for 5 hrs by Hoechst 33342 staining based fluorescent microscopy. Type of series: functional, cell-based. Put shortly:
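PC12 cells seeded 2×10^5/well, grown 1 day, pretreated with compound 24 h, then medium replaced with fresh medium containing 200 μM 6-OHDA or 500 μM H2O2 for 5 h; Hoechst 33342 added at 5 μg/mL final; condensed, brightly fluorescent nuclei counted as apoptotic under fluorescence microscopy.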

Series [5] concerns PC-12. Kind of series: Cytoprotection activity against H2O2-induced cytotoxicity in rat PC12 cells assessed as cell viability at 10 and 20 uM pre-incubated for 24 hrs before H2O2 exposure for 12 hrs by LDH release assay. Type of series: functional, cell-based. On the technique in general: LDH in the medium is a marker of cell lysis.
The nature of series [6]: Cytoprotection activity against 6-OHDA-induced cytotoxicity in rat PC12 cells assessed as cell viability at 10 and 20 uM pre-incubated for 24 hrs before 6-OHDA exposure for 12 hrs by MTT assay. Format: functional, PC-12. A general note: Formazan colour is commonly taken as a measure of viable cells.
The target of series [7] is T1, Nuclear factor erythroid 2-related factor 2 (Rattus norvegicus). Kind of series: Induction of Nrf2-mediated antioxidant genes expression in rat PC12 cells assessed as increase in HO1 protein expression at 10 and 20 uM incubated for 20 hrs by Western blotting method. Format: cell-based. The note with it: PC-12.
Series [8] concerns PC-12. Description: Cytoprotection activity against 6-OHDA-induced apoptosis in rat PC12 cells assessed as reduction in caspase-3 activation at 10 and 20 uM pre-incubated for 24 hrs before 6-OHDA exposure for 24 hrs by colorimetric assay. Format: functional, cell-based. Put shortly:
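Lysed in RIPA buffer (pH 7.5), protein by Bradford; caspase-3 measured colorimetrically with Ac-DEVD-pNA substrate, expressed as % of control; mean ± SD, three independent experiments.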

The test system of series [9] is PC-12. Description: Reduction in cytosolic Nrf2 protein level in rat PC12 cells at 20 uM incubated for 2 to 8 hrs by Western blotting method. Type of series: functional, cell-based. Put shortly: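 Seeded at 1×10^6 cells per 60-mm dish for 24 h, PC12 cells were treated with 20 μM compound for 0, 2, 4 and 8 h. Whole-cell, cytosolic and nuclear protein extracts were then prepared and Nrf2 probed by Western blot.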

Series [10] deals with PC-12. Description: Cytoprotection activity against H2O2-induced oxidative stress in rat PC12 cells assessed as TrxR1 activity at pre-incubated for 24 hrs before H2O2 exposure for 12 hrs by Escherichia coli Trx based assay. Type of series: functional, cell-based. Put shortly:
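Cellular TrxR activity: extract with 20 μg protein incubated 30 min at 37 °C in 100 mM Tris-HCl pH 7.4 containing 0.3 mM insulin, 660 μM NADPH, 3 mM EDTA, 4 μM E. coli Trx; stopped with 1 mM DTNB in 6 M guanidine-HCl pH 8.0; A412 minus Trx-free blank; % of DMSO control.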

For series [11], the system named is PC-12. Kind of series: Cytoprotection activity against 6-OHDA-induced cytotoxicity in rat PC12 cells assessed as cell viability at 20 uM pre-incubated for 24 hrs before 6-OHDA exposure for 12 hrs by MTT assay. Type of series: functional, cell-based.
The test system of series [12] is PC-12. Description: Induction of antioxidant genes expression in rat PC12 cells assessed as increase in TrxR1 mRNA level at 20 uM incubated for 3 hrs by qRT-PCR method. Format: functional, cell-based. Put shortly:
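PC12 cells (1×10^6 per 60-mm dish) seeded 1 day, then exposed to 20 μM compound for 0, 3, 6 and 12 h. Total RNA isolated and quantified by 260/280 absorbance. Transcripts measured by qRT-PCR, normalized to GAPDH internal control, compared against 0 h control. Means ± SD of three independent experiments.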

Series [13] deals with PC-12. Kind of series: Induction of antioxidant defense system in rat PC12 cells assessed as increase in Trx activity level incubated for 24 hrs by recombinant rat TrxR1 based assay. Format: functional, cell-based. Put shortly:
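Cellular Trx activity: extract with 20 μg protein incubated 30 min at 37 °C in 100 mM Tris-HCl pH 7.4 with 0.3 mM insulin, 660 μM NADPH, 3 mM EDTA, 60 nM recombinant rat TrxR1; stopped with 1 mM DTNB in 6 M guanidine-HCl pH 8.0; A412 minus TrxR-free blank; % of DMSO control.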

Active and inactive are the calls of the source. The rule behind the calls is not given here.

As for `COc1ccc(/C=C/C(=O)N2CCCC2=O)cc1`, the result (with PC-12 [1]; in series [2]; in the series with PC-12 [4]; with PC-12 [5]; in [7]; with PC-12 [9]) was Active. Besides, the result with PC-12 [10], in the series on PC-12 [11], with PC-12 [12] and in the series on PC-12 [13] was Active. For the same molecule, the figures for the Activity result (in [3]; in series [6]; in the series with PC-12 [8]) were “Not Active”, 75% and “Dose-dependent effect”, respectively.

For the molecule `COc1cc(/C=C/C(=O)N2CCCCC2=O)cc(OC)c1OC`, the result (in the series on PC-12 [1]; in [2]; with PC-12 [4]; in the series with PC-12 [5]; in series [7]; with PC-12 [9]) was Active. The outcome in the series with PC-12 [10], with PC-12 [11], with PC-12 [12] and with PC-12 [13] was Active. Moreover, the Activity entry in series [3] was “Not Active”; in series [6] it was 75%; in the series on PC-12 [8] it was “Dose-dependent effect”.

The values above are taken from ChEMBL document CHEMBL3580644, “Synthesis of piperlongumine analogues and discovery of nuclear factor erythroid 2-related factor 2 (Nrf2) activators as potential neuroprotective agents” (J Med Chem, 2015).
